Our source for the Tremorolytic dose, Ki and Kd values is ChEMBL document CHEMBL1126145, “Phenyl-substituted analogues of oxotremorine as muscarinic antagonists” (J Med Chem, 1992).

The species named for one assay is Mus musculus. Put plainly: Antimuscarinic activity on the intact mice.(Dose required to double the dose of oxotremorine inducing a predetermined tremor intensity.). Type of assay: functional. A digest of the protocol:
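Male Swiss-Webster mice (24-32 g). Antagonist given i.p. at 200 µmol/kg to groups of ≥6 mice; 6 untreated controls. 20 min later, the i.v. oxotremorine ED50 was estimated by the up-and-down method, with intermittent spontaneous (grade 2) tremor as endpoint. Active compounds were tested at two further doses. The dose doubling the oxotremorine ED50 was found by linear regression of ED50 vs antagonist dose (including zero).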

In assay [1] the target is Muscarinic acetylcholine receptor. Nature of the assay: Inhibition of [3H]N-methylscopolamine binding to muscarinic acetylcholine receptor of rat cerebral cortex. Type of assay: tissue-based. In a few lines: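 Male Sprague-Dawley rat (200-300 g) cortex homogenized in 50 mM Na-K phosphate pH 7.4, spun 30000g, resuspended at 10 mg wet tissue/mL. Incubated with (-)-[3H]NMS 0.3 nM plus competitor for 30 min at 30 °C; filtration assay. IC50 from one-site nonlinear fit, converted to Ki by Cheng-Prusoff. Three experiments, each in triplicate.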

Assay [2] has the same target. Nature of the assay: Determination of dissociation constant from antimuscarinic activity on isolated guinea pig ileum. Type of assay: tissue-based, Cavia porcellus.

By Ki is commonly meant a measure of affinity in units of concentration, obtained from inhibition or displacement. Usually Kd stands for the free concentration of one partner at which half of the binding sites on the other are occupied at equilibrium, for simple one-to-one binding. The low end stands for tighter binding, the high end for weaker binding. In the assay listed under Mus musculus, `CC(=O)N(C)C(C#CCN1CCCC1)c1ccccc1` (stereo unspecified) had a Tremorolytic dose of 17.4 µM/kg. The Ki in assay [1] was determined as 310 nM. Further, the dissociation constant Kd in assay [2] worked out at 620 nM.
In the same order, the values of `O=C1CCCN1C(C#CCN1CCCC1)c1ccccc1` (stereo unspecified) are 8.93 µM/kg, 110 nM and 200 nM.
With `O=C1C(c2ccccc2)CCN1CC#CCN1CCCC1` (stereo unspecified), in the assay filed under Mus musculus, the Tremorolytic dose was above 200 µM/kg. The inhibition constant Ki in assay [1] stood at 6910 nM. The molecule also showed a dissociation constant (Kd) in assay [2] of 11210 nM.
For `CC(=O)N(C)C(C)C#CCN1CCCC1` (stereo unspecified), in the assay filed under Mus musculus, the Tremorolytic dose is 0.6 µM/kg.
`O=C1CCC(c2ccccc2)N1CC#CCN1CCCC1` (stereo unspecified): the Tremorolytic dose in the assay filed under Mus musculus was found to be 55.6 µM/kg. The inhibition constant Ki in assay [1] stood at 540 nM. This molecule yielded a dissociation constant Kd in assay [2] of 850 nM.
In the same order, the values of `O=C1CC(c2ccccc2)CN1CC#CCN1CCCC1` (stereo unspecified) are above 200 µM/kg, 5770 nM and 15220 nM.
As for `CC(=O)N(CC#CCN1CCCC1)Cc1ccccc1`, in the assay listed under Mus musculus, the Tremorolytic dose was 154 µM/kg. For the same molecule, the Ki in assay [1] is 1290 nM. The molecule also showed a dissociation constant Kd in assay [2] of 5890 nM.
`CC(C#CCN1CCCC1)N1C(=O)CCC1=O` (stereo unspecified) had a Tremorolytic dose in the assay listed under Mus musculus of 1.2 µM/kg.
As to `CC1CCC(=O)N1CC#CCN1CCCC1` (stereo unspecified), in the assay filed under Mus musculus, the Tremorolytic dose stood at 0.4 µM/kg.
`CC(C#CCN1CCCC1)N1CCCC1=O` (stereo unspecified) gave a Tremorolytic dose in the assay filed under Mus musculus of 0.5 µM/kg. In addition, the dissociation constant Kd in assay [2] is 91 nM.
In the case of `O=C1CCCN1CC#CCN1CCC(c2ccccc2)C1` (stereo unspecified), in the assay filed under Mus musculus, the Tremorolytic dose is 122 µM/kg. Also, in assay [1], the Ki is 2400 nM. Further, the dissociation constant Kd in assay [2] was 8100 nM.
Consider `O=C1CCC(=O)N1C(C#CCN1CCCC1)c1ccccc1` (stereo unspecified), for which, in the assay filed under Mus musculus, the Tremorolytic dose was determined as 7.29 µM/kg. In assay [1], this molecule showed an inhibition constant (Ki) of 120 nM. Also, in assay [2], the Kd worked out at 100 nM.
As to `CN(CC#CCN1CCCC1)C(=O)Cc1ccccc1`, the Tremorolytic dose in the assay filed under Mus musculus is above 200 µM/kg. In assay [1], this molecule yielded a Ki of 5200 nM. Besides, the equilibrium dissociation constant (Kd) in assay [2] is 20500 nM.
In the same order, the values of `CN(C(=O)C(F)(F)F)C(C#CCN1CCCC1)c1ccccc1` (stereo unspecified) are 26.5 µM/kg, 230 nM and 500 nM.
In turn, `CN1[C@@H]2CC[C@H]1C[C@@H](OC(=O)C(CO)c1ccccc1)C2` (stereo partly specified) [ATROPINE] showed a Tremorolytic dose in the assay filed under Mus musculus of 0.9 µM/kg.
